mIAP activ: mouse IAP activation. muIAP, CDP-Star luminescence, 30 min; stronger effect = higher value; 1 = vehicle-only enzyme signal, 0 = enzyme-free wells. activation factor at 10 µM. 330,000 compounds, 0.24% hits. AID 2805;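 active means activation factor of at least 2 at 20 µM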
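Assay system: mouse IAP enzyme; Reagent: CDP-Star chemiluminescent phosphatase substrate; Compound: DMSO-dissolved test compounds; Incubation: 30 min, room temperature; Technique: luminescence from enzymatic CDP-Star hydrolysis; Controls: DMSO-only wells and no-enzyme negative control.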
hIAP inh: blocks human intestinal alkaline phosphatase; purified IAP, CDP-Star luminescence, 30 min; P09923; inhibition, % at 10 µM; AID 2544; 330,000 compounds, 0.12% hits;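 active means inhibition reaching a set limit with compound at 10 µM in the primary screen, cut at about 35% in these data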;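 further: plate controls were DMSO wells with enzyme for no effect and no-enzyme buffer wells for full effect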
Target sequence (P09923 whole entry, looked up): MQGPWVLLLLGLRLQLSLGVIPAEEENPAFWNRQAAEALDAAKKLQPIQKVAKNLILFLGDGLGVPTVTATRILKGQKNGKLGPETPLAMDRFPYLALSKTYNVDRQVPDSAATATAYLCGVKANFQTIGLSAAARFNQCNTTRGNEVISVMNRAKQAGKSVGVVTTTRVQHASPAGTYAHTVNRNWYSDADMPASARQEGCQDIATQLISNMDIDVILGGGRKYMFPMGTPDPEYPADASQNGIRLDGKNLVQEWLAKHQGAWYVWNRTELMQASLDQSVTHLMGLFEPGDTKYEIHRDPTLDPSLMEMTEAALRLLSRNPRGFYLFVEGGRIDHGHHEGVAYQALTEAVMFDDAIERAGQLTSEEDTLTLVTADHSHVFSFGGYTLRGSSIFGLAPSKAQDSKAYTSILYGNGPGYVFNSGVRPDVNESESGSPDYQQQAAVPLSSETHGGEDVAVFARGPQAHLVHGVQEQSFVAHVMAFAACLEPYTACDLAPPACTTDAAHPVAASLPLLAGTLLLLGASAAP
bIAP inhibitor: blocks bovine intestinal alkaline phosphatase activity. 190,000 tested, under 10 active. inhibition, % at 20 µM. purified bovine IAP, CDP-star luminescence, 30 min;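 active means over 50% inhibition of intestinal alkaline phosphatase at 20 µM in the single-dose screen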
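test system = bovine IAP enzyme | medium = DEA buffer 100 mM, pH 9.8, with MgCl2 1.0 mM, ZnCl2 0.02 mM | detection = luminescence | dosing = single compound dose of 20 µM, 2% DMSO final | incubation = 30 min reaction at room temperature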
mIAP inh: mouse IAP inhibition; inhibition, % at 10 µM; 330,000 compounds, 0.2% hits; purified mouse IAP, CDP-Star luminescence, 30 min; AID 2806;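 active means inhibition of at least 40% at 10 µM in the primary screen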;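 further: plate controls were DMSO with enzyme for no effect and no enzyme wells for full effect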
hIAP act: human IAP activation. purified human IAP, CDP-Star luminescence, 30 min; stronger effect = higher value; 1 = vehicle-only enzyme, 0 = enzyme-free background. activation factor at 10 µM. 330,000 compounds, 0.16% hits. AID 2524;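 active means activation factor of the enzyme at least 2-fold when tested at 20 µM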
bIAP activator: increases bovine intestinal alkaline phosphatase activity. purified bovine IAP, CDP-star luminescence, 30 min; stronger effect = higher value; fold of DMSO-control signal, blank-subtracted. activation factor at 20 µM. 200,000 compounds, 0.17% hits;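 active means activation factor of 2 or more at 20 µM, a signal rise over negative controls twice the positive control's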
hIAP act confirm: human IAP activation confirmation. purified IAP, CDP-Star luminescence, 30 min; stronger effect = lower value. AID 434926. activation (%Activity, negative = activation), % at 8.3 µM. 880 compounds, 10% hits. shares compounds with hIAP act;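 active means at least twofold enzyme activation in any of six single-dose repeats, which the averaged readout prints as negative percent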
* hit, by the source's call; nt = not tested or not shown. A selection: hits, their analogues and other compounds. The true share with any hit is near 0.79%.

SMILES	mIAP activ	hIAP inh	bIAP inhibitor	mIAP inh	hIAP act	bIAP activator	hIAP act confirm
O=C(CNC(=S)N(CCCN1CCOCC1)Cc1cccs1)NCc1ccccc1Cl	1	-110	nt	-1	2.1*	nt	14
CCCCc1ccc(NC2=NCC(=O)N2CCc2ccccc2)cc1	1.1	-1	8	-8	1	0.9	nt
O=C(CSc1ncccn1)Nc1ccccc1	0.93	2	5	7	0.98	0.9	nt
COc1ccc(S(=O)(=O)N2CC(C)OC(C)C2)cc1C(=O)N1CCCCC1 (configuration not stated)	0.95	-26	nt	5	1.3	nt	nt
COc1ccc(C(=O)NCCN2CCCC2)cc1[N+](=O)[O-]	1.1	6	nt	-5	0.94	nt	nt
CCn1c(C)nc2cc(C(=O)NNC(=S)Nc3ccc(C)cc3)ccc21	1.2	-101	nt	-15	2*	nt	-48
O=C(NNC(=O)c1ccccc1O)c1cc2ccccc2o1	0.73	-137	nt	27	2.4*	nt	-41
O=C(N/N=C/c1ccc2cccnc2c1)c1nc2ccccc2c(=O)[nH]1	0.91	-167	nt	9	2.7*	nt	-193*
O=C(NCC1CCCO1)c1ccc(Br)s1 (configuration not stated)	0.98	40*	nt	2	0.6	nt	9
CC(C)n1ncc2c(C(=O)NCC(=O)Nc3ccccc3Br)cc(C3CC3)nc21	0.98	-7	nt	2	1.1	nt	nt
COC(=O)[C@]1(CC(C)C)N[C@H](c2ccc(-c3ccc(F)cc3)c(OC)c2)[C@@H]2C(=O)N(C)C(=O)[C@@H]21	1	-36	nt	0	1.4	nt	nt
Cc1cc(O)c(-c2cc(C(=O)NCc3ccc4c(c3)OCO4)[nH]n2)cc1C	1.3	14	-56	-29	0.86	1.6	nt
CC(Sc1nnc(N)s1)C(=O)NC1CCCCC1C (configuration not stated)	0.98	-10	nt	2	1.1	nt	nt
CCCCCCc1c(C)nc(-n2[nH]c(C)c(CCO)c2=O)[nH]c1=O	0.84	-128	-19	16	2.3*	1.2	-56
COc1ccc(/C(O)=C/C(=O)C(=O)NNC(=O)c2ccccc2)cc1	0.89	-117	nt	11	2.2*	nt	-3
COC(=O)c1cc(NC(=O)Cn2nc(C)n3cccc3c2=O)cc(C(=O)OC)c1	1	39*	nt	-4	0.61	nt	-4
Cc1ccc(SCCNC(=S)Nc2cc(C)ccc2C)cc1	1.5	-3	nt	-54	1	0.4	nt
COc1ccc(-c2c(C)n([O-])c3c([n+]2=O)CCCC3)cc1	0.99	-122	1	1	2.2*	1	5
CC1=NN(Cc2ccccc2)C(=O)/C1=C\c1ccc(N(C)C)cc1	0.77	37*	39	23	0.63	0.6	66
NC(=O)C1CCCN(C(=O)c2cccc(NC(=O)c3cccs3)c2)C1 (configuration not stated)	0.94	6	nt	6	0.94	nt	nt
OCCC1CN(Cc2ccccc2-c2ccco2)CCN1C1CCCC1 (configuration not stated)	1	-5	-7	-5	1.1	1.1	nt
Cc1ccc(NC(=O)NNC(=O)c2cc3ccccc3cc2O)cc1	0.96	-112	nt	4	2.1*	nt	-70*
COc1ccc(-c2nc(CS(=O)(=O)CC(=O)NCCCN3CCN(C)CC3)c(C)o2)cc1	1.1	-48	nt	-8	1.5	nt	nt
CNC(=O)c1[nH]cnc1C(=O)Nc1ccccc1	0.89	-40	nt	11	1.4	nt	nt
COc1cccc(NC(=O)NCC2CCN(Cc3ccc(F)cc3)CC2)c1	2	-36	nt	-96	1.4	nt	nt
SMILES	mIAP activ	hIAP inh	bIAP inhibitor	mIAP inh	hIAP act	bIAP activator	hIAP act confirm
COCCn1nnnc1C(c1cc2cc(C)ccc2[nH]c1=O)N1CCc2ccccc21 (configuration not stated)	0.61	15	7	39	0.85	0.9	nt
O=C(COc1ccc(Cl)cc1)OCC(=O)N1CCCc2ccccc21	0.56	36*	13	44*	0.64	0.9	-20
CCCc1nn(C)c(C(=O)Nc2ccc3ccccc3c2)c1Cl	1	-19	nt	-2	1.2	0.3	nt
O=C(NNC(=O)c1nn(-c2ccc(F)cc2)ccc1=O)Nc1cccc(Cl)c1	0.84	40*	nt	16	0.6	nt	-28
Cc1ccsc1C(=O)NNC(=S)NC1CCCCC1	0.97	-127	nt	3	2.3*	nt	49
CCCN1C(=O)/C(=C2/C=Cc3ccccc3N2CC)SC1=S	0.66	38*	4	34	0.62	1	6
CCNS(=O)(=O)c1ccc(CCC(=O)N2CCCC2)cc1	1	42*	nt	-3	0.58	nt	4
CC(NC(=S)NC1CCC(C(C)(C)C)CC1)c1ccccc1 (configuration not stated)	4.5*	-101	nt	-348	2*	nt	-111*
Cc1nc2c3ccccc3nc(NNC(=O)CCC(=O)N3CCN(c4ccccc4F)CC3)n2n1	0.93	-97	nt	7	2	nt	nt
COc1cc(C[C@@H](C)[C@@H](C)Cc2ccc(O)c(OC)c2)ccc1O	0.89	6	nt	11	0.94	nt	nt
Cc1nc2c3ccccc3nc(NNC(=O)CCC(=O)NCCC(C)C)n2n1	0.86	-111	-10	14	2.1*	1.1	-64*
CCOC(=O)CSc1nnc(Cc2ccccc2)n1-c1ccc(C)cc1	0.82	-13	20	18	1.1	0.8	nt
CN1CCN(c2cc(N3CCN(C(=O)c4ccco4)CC3)c3c4c(onc24)-c2ccccc2C3=O)CC1	0.83	42*	nt	17	0.57	nt	3
Cc1ccc(NC(=O)C2CCC(=O)N2)cc1C (configuration not stated)	1	-9	9	-3	1.1	0.9	nt
COc1ccc(OC)c(COC(=O)c2cccc(S(=O)(=O)N3CCCCC3)c2)c1	1	9	nt	-1	0.91	nt	nt
OCCNc1ncnc2c1nnn2Cc1ccccc1	1.1	10	nt	-9	0.91	nt	nt
O=C(NCCCN1CCOCC1)c1ccc2c(c1)N(Cc1ccc(Cl)cc1)C(=O)c1ccccc1S2=O (configuration not stated)	0.92	37*	nt	8	0.63	nt	-48*
CC1C(=O)N2CCCc3cc(S(=O)(=O)N4CCN(c5ccc(F)cc5)CC4)cc1c32 (configuration not stated)	0.88	6	nt	12	0.94	nt	nt
Cc1ccc(Cl)cc1S(=O)(=O)N1CCC(C(=O)NC2CCN(Cc3ccccc3)CC2)CC1	1.1	-15	nt	-10	1.2	nt	nt
CCc1nn(CC(=O)NC(C)CCc2ccccc2)c(=O)c2cc3cc(F)ccc3n12 (configuration not stated)	1.1	-120	nt	-12	2.2*	nt	-59
COc1ccc(-c2cc(C(=O)NNC(=O)c3csc(N4CCOCC4)n3)c3ccccc3n2)cc1OC	0.88	-135	nt	12	2.4*	nt	0
COc1ccccc1/C=C/C=N/n1c(-c2cc(C)[nH]n2)n[nH]c1=S	1	-111	0	-1	2.1*	1	11
